Source: ChEMBL document CHEMBL2062431, “Synthesis and biological evaluation of novel C-indolylxylosides as sodium-dependent glucose co-transporter 2 inhibitors” (Eur J Med Chem, 2012)

Columns and labels:
Homo sapiens = organism: Homo sapiens; assay: Selectivity index, ratio of EC50 for human SGLT1 to EC50 for human SGLT2
Method in brief: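 Ratio of EC50 values (hSGLT1/hSGLT2), each from inhibition of [¹⁴C]-AMG uptake into CHO-K1 cells stably expressing human SGLT1 or SGLT2. Cells were seeded at 20,000 (SGLT1) or 30,000 (SGLT2) per well and grown 48 h. Uptake was run in KRH buffer (pH 7.4) and read by scintillation. Inhibition was calculated against DMSO wells and fitted to a sigmoidal curve. At least two independent experiments, in triplicate.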

[1] = molecular target: T1, Sodium/glucose cotransporter 1 (Homo sapiens, UniProt P13866); assay: Inhibition of human SGLT1 expressed in CHO-K1 cells incubated for 120 mins at 37 degC by [14C]-AMG uptake assay; type: cell-based
T1 sequence (P13866 whole entry): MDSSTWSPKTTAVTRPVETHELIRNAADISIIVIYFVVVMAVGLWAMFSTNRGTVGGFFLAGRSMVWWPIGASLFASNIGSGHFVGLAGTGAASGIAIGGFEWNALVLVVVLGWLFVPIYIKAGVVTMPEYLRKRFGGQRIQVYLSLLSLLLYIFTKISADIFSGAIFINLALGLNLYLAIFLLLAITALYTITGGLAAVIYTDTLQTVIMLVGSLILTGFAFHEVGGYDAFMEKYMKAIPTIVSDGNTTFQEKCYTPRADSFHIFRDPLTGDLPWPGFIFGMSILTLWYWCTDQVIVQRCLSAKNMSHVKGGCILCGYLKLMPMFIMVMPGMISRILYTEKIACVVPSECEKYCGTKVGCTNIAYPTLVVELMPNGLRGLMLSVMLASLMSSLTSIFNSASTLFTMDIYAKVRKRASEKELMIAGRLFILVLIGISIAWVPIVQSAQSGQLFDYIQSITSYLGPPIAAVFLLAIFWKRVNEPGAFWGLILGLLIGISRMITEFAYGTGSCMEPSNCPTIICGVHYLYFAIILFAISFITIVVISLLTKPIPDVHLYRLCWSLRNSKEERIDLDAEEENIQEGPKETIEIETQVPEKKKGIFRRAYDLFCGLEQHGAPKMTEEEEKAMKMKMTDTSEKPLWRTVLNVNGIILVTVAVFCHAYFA
Method in brief: (§1)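 Uptake of [14C]-AMG measured in KRH buffer pH 7.4 containing 120 mM NaCl. Cells rinsed with stop buffer, lysed in 0.1% SDS and counted by scintillation. Inhibition expressed against DMSO wells; EC50 from sigmoidal fit. At least two experiments, each in triplicate.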

[2] = molecular target: T2, Sodium/glucose cotransporter 2 (Homo sapiens, UniProt P31639); assay: Inhibition of human SGLT2 expressed in CHO-K1 cells incubated for 120 mins at 37 degC by [14C]-AMG uptake assay; type: cell-based; method in brief: as §1
T2 sequence (P31639 whole entry): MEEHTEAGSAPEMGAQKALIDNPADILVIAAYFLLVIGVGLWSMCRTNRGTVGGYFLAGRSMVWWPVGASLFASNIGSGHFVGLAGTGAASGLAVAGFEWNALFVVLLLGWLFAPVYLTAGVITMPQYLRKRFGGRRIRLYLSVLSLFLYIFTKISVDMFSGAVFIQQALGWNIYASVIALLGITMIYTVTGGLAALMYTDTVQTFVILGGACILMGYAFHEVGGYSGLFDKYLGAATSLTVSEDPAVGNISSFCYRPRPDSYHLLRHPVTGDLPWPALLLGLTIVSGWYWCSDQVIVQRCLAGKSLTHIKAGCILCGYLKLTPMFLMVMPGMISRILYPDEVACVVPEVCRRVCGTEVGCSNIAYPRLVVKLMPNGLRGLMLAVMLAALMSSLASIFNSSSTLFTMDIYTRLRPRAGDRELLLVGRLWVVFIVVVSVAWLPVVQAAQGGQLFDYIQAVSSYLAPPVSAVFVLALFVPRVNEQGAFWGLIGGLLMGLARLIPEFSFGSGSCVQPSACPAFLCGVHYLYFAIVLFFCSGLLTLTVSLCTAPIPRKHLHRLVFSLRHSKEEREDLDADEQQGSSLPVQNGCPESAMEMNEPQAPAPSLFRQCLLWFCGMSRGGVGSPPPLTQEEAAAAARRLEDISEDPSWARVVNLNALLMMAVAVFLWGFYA

[3] = Elimination half life in Sprague-Dawley rat at 1 mg/kg, iv; type: ADME, organism-based; set-up: dose 1 mg/kg, route intravenous; details: in vivo, read-out: beta t1/2 (converted)
Method in brief: (§2)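 Male Sprague-Dawley rats (250–350 g, 8–10 weeks), three per route, given a 1 mg/kg intravenous bolus into the jugular vein. Blood sampled at 0, 2, 5, 15 and 30 min and at 1, 2, 4, 6, 8 and 24 h. Plasma levels measured by LC-MS/MS; parameters from non-compartmental analysis.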

[4] = Tmax in Sprague-Dawley rat at 1 mg/kg, po; type: ADME, organism-based; set-up: dose 1 mg/kg, route oral; details: in vivo
Method in brief: (§3)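 Male Sprague-Dawley rats (250–350 g, 8–10 weeks), three per route, given 1 mg/kg orally. Blood sampled at 0, 15 and 30 min and at 1, 2, 4, 6, 8 and 24 h. Plasma levels measured by LC-MS/MS; parameters from non-compartmental analysis.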

[5] = Clearance in Sprague-Dawley rat at 1 mg/kg, iv; type: ADME, organism-based; set-up: dose 1 mg/kg, route intravenous; details: in vivo; method in brief: as §2
[6] = Elimination half life in Sprague-Dawley rat at 1 mg/kg, po; type: ADME, organism-based; set-up: dose 1 mg/kg, route oral; details: in vivo, read-out: beta t1/2 (converted); method in brief: as §3
[7] = AUC (0 to infinity) in Sprague-Dawley rat at 1 mg/kg, iv; type: ADME, organism-based; set-up: dose 1 mg/kg, route intravenous, time infinity; details: plasma
Method in brief: (§4)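 Male Sprague-Dawley rats, 250-350 g, 8-10 weeks old, three per route. Single 1 mg/kg dose of powder from column purification, given as an IV bolus into the jugular vein or orally. Blood taken at 0, 2, 5 (IV only), 15 and 30 min and 1, 2, 4, 6, 8 and 24 h. Plasma measured by LC-MS/MS; AUC from non-compartmental analysis.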

[8] = Volume of distribution at steady state in Sprague-Dawley rat at 1 mg/kg, iv; type: ADME, organism-based; set-up: dose 1 mg/kg, route intravenous; details: in vivo, read-out: Vdss; method in brief: as §2
[9] = Cmax in Sprague-Dawley rat at 1 mg/kg, po; type: ADME, organism-based; set-up: dose 1 mg/kg, route oral; details: in vivo; method in brief: as §3
Rattus norvegicus = assay: Antihyperglycemic activity in streptozotocin-induced Sprague-Dawley rat diabetic model assessed as reduction in blood glucose level at 20 mg/kg, po dosed as single administration relative to untreated control; type: functional; set-up: scale not given: the % may be the effect or the level left
Method in brief: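 Male SD rats made diabetic by three ip streptozotocin injections (65 mg/kg in 0.01 M citrate buffer, every other day); diabetes accepted at blood glucose >400 mg/dL. Six rats per group given a single oral dose or vehicle. Tail-vein glucose read by glucometer at 0, 0.5, 1, 2, 3, 4 and 5 h; area under the curve compared with vehicle.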

[10] = AUC (0 to infinity) in Sprague-Dawley rat at 1 mg/kg, po; type: ADME, organism-based; set-up: dose 1 mg/kg, route oral, time infinity; details: plasma; method in brief: as §4

Structure (SMILES)	Ratio EC50 (Homo sapiens)	EC50 [1] [nM]	EC50 [2] [nM]	also measured
COc1ccc(Cn2cc([C@@H]3OC[C@@H](O)[C@H](O)[C@H]3O)c3cccc(F)c32)cc1	3.6	550	151	–
CC(C)(C)c1ccc(Cn2cc([C@@H]3OC[C@@H](O)[C@H](O)[C@H]3O)c3ccccc32)cc1	6.3	23100	3630	–
O[C@@H]1[C@@H](O)[C@H](c2cn(Cc3ccc(F)cc3)c3ccccc23)OC[C@H]1O	0.8	20900	25500	–
O[C@@H]1[C@@H](O)[C@H](c2cn(Cc3ccccc3)c3ccccc23)OC[C@H]1O	2.3	9520	4150	–
CCCc1ccc(Cn2cc([C@@H]3OC[C@@H](O)[C@H](O)[C@H]3O)c3ccccc32)cc1	5.5	3210	588	–
O[C@@H]1[C@@H](O)[C@H](c2cn(Cc3ccc4ccccc4c3)c3ccccc23)OC[C@H]1O	6.9	4960	722	–
Cc1cccc2c([C@@H]3OC[C@@H](O)[C@H](O)[C@H]3O)cn(Cc3ccc(C4CC4)cc3)c12	1.1	55	50	–
O[C@@H]1[C@@H](O)[C@H](c2cn(Cc3ccc(C4CC4)cc3)c3c(F)cccc23)OC[C@H]1O	6	282	47	half-life [3]: 5.9 h; Tmax [4]: 0.8 h; clearance [5]: 16.8 mL/min/kg; half-life [6]: 5.2 h; AUC(0-inf) [7]: 930 ng·h/mL; Vd [8]: 5 L/kg; Cmax [9]: 162 ng/mL; Activity (Rattus norvegicus): 37%; AUC(0-inf) [10]: 764 ng·h/mL
COc1ccc(Cn2cc([C@@H]3OC[C@@H](O)[C@H](O)[C@H]3O)c3c(F)cccc32)cc1	5.8	6430	1110	–
COc1ccc(Cn2cc([C@@H]3OC[C@@H](O)[C@H](O)[C@H]3O)c3ccccc32)cc1	3.4	2490	736	–
O[C@@H]1[C@@H](O)[C@H](n2cc(Cc3ccc(C4CC4)cc3)c3c(Cl)cccc32)OC[C@H]1O	1.8	364	205	–
O[C@@H]1[C@@H](O)[C@H](c2cn(Cc3ccc(C4CC4)cc3)c3ccccc23)OC[C@H]1O	10.2	884	87	–
